The source made the active and inactive calls. The rule behind the calls is not given here.
Columns and labels:
CCRF-CEM [1] = experiment: Growth inhibition of human CCRF-CEM cells after 48 hrs by cell culture assay; type: functional; details: read-out: ID50 (the source's name)
How it was run: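 CCRF-CEM human lymphoblastic leukemia cells, which lack cystathionase and need exogenous L-cysteine, grown in culture with test lactone; growth inhibition expressed as ID50 (M).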

CCRF-SLT = experiment: Growth inhibition of human CCRF-SLT cells in presence of cystathionine; type: functional, cell-based
How it was run: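 Cystathionase-containing CCRF-SLT cell line, able to grow on cystathionine, cultured with test lactone in medium supplemented with cystathionine and, in parallel, without it; growth inhibition compared between the two media.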

CCRF-CEM [2] = experiment: Growth inhibition of human CCRF-CEM cells after 48 hrs by cell culture assay in presence of 1 x 10^-4 M L-cysteine; type: functional; details: read-out: ID50 (the source's name)

Compound | IC50 (CCRF-CEM [1]) [nM] | IC50 (CCRF-CEM [2]) [nM] | growth inhibition (GI) (CCRF-SLT)
C=C1C(=O)OC(C)(C)C1C (stereo not drawn) | 21000 | – | Active
C=C[C@]12CC[C@H]3C(=C)C(=O)O[C@@H]3[C@H]1C(=C)C(=O)OC2 | – | 34 | –
C=C1C(=O)O[C@H]2CCC[C@@H]1C2 (relative stereo) | 16000 | – | Active
C=C1C(=O)OC[C@@]2(CC)CC[C@H]3C(=C)C(=O)O[C@@H]3[C@@H]12 | – | 34 | –
C=C1C(=O)O[C@@H]2CCC[C@@H](O)[C@H]12 (relative stereo) | 15000 | – | Active
C=C[C@@]12COC(=O)C(=C)[C@@H]1[C@H]1OC(=O)C(=C)[C@@H]1[C@@H](O)C2 [VERNOLEPIN] | – | 430 | –
C=C1C(=O)OC[C@H]2[C@H]3CC[C@@H](C3)[C@@H]12 | 7000 | – | –

More lines, main results first:

IC50 (CCRF-CEM [1]) [nM] | IC50 (CCRF-CEM [2]) [nM] | Compound | growth inhibition (GI) (CCRF-SLT)
2100 | – | C=C(C(=O)OC)[C@H]1CCC[C@H]2C(=C)C(=O)O[C@H]12 (relative stereo) | –
680 | – | C=C[C@]12CCCC[C@H]1C(=C)C(=O)OC2 (relative stereo) | –
2700 | – | C=C1C(=O)O[C@@H]2CC[C@@H](O)[C@H]12 (relative stereo) | –

Reference: ChEMBL document CHEMBL3244055, “Synthesis of mono- and bifunctional alpha-methylene lactone systems as potential tumor inhibitors” (1977)
